Source: ChEMBL document CHEMBL1152280 (J Med Chem, 2008)
Where a SMILES comes first, the peptide text is derived from it. [ ]: non-standard residue; d: D form. Leu(5,5,5,5',5',5'-F6) = N[C@@H](CC(C(F)(F)F)C(F)(F)F)C(=O)O

Tests used:
Mus musculus = organism: Mus musculus; assay: Toxicity in C57BL/6 mouse assessed as effect on body weight after 5 days; format: organism-based; details: in vivo, 120 h
[1] = Stability in presence of DPP4 assessed as peptide degradation after 24 hrs by HPLC; format: ADME
Outline: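 Peptides (10 μM) incubated with DPP IV (20 units/L, activity calibrated on Gly-Pro-p-nitroanilide at 410 nm) in 50 mM Tris·HCl, 1 mM EDTA, pH 7.6, 37 °C, sampled over 200 min and up to 24 h. Samples were quenched in 0.2% TFA and run on C18 RP-HPLC (CH3CN/H2O/0.1% TFA, 230 nm). First-order k was fitted from ln[A] versus time, and fragments were identified by ESI-MS.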

Stability [1] | Structure (SMILES) | Activity (Mus musculus)
– | CC[C@H](C)[C@H](NC(=O)[C@H](Cc1ccccc1)NC(=O)[C@H](CCC(=O)O)NC(=O)[C@H](CCCCN)NC(=O)[C@H](C)NC(=O)[C@H](C)NC(=O)[C@H](CCC(N)=O)NC(=O)CNC(=O)[C@H](CCC(=O)O)NC(=O)CNC(=O)[C@H](CC(C)C)NC(=O)[C@H](Cc1ccc(O)cc1)NC(=O)[C@H](CO)NC(=O)[C@H](CO)NC(=O)[C@@H](NC(=O)[C@H](CC(=O)O)NC(=O)[C@H](CO)NC(=O)[C@@H](NC(=O)[C@H](Cc1ccccc1)NC(=O)[C@@H](NC(=O)CNC(=O)[C@H](CC(C(F)(F)F)C(F)(F)F)NC(=O)[C@H](C)NC(=O)[C@@H](N)Cc1cnc[nH]1)[C@@H](C)O)[C@@H](C)O)C(C)C)C(=O)N[C@@H](C)C(=O)N[C@@H](Cc1c[nH]c2ccccc12)C(=O)N[C@@H](CC(C)C)C(=O)N[C@H](C(=O)N[C@@H](CCCCN)C(=O)NCC(=O)N[C@@H](CCCNC(=N)N)C(N)=O)C(C)C (H-HA[Leu(5,5,5,5',5',5'-F6)]GTFTSDVSSYLGEGQAAKEFIAWLVKGR-NH2) | Non-toxic
– | CC[C@H](C)[C@H](NC(=O)[C@H](CC(C(F)(F)F)C(F)(F)F)NC(=O)[C@H](CCC(=O)O)NC(=O)[C@H](CCCCN)NC(=O)[C@H](C)NC(=O)[C@H](C)NC(=O)[C@H](CCC(N)=O)NC(=O)CNC(=O)[C@H](CCC(=O)O)NC(=O)[C@H](CC(C)C)NC(=O)[C@H](Cc1ccc(O)cc1)NC(=O)[C@H](CO)NC(=O)[C@H](CO)NC(=O)[C@@H](NC(=O)[C@H](CC(=O)O)NC(=O)[C@H](CO)NC(=O)[C@@H](NC(=O)[C@H](Cc1ccccc1)NC(=O)[C@@H](NC(=O)CNC(=O)[C@H](CCC(=O)O)NC(=O)[C@H](C)NC(=O)[C@@H](N)Cc1cnc[nH]1)[C@@H](C)O)[C@@H](C)O)C(C)C)C(=O)N[C@@H](C)C(=O)N[C@@H](Cc1c[nH]c2ccccc12)C(=O)N[C@@H](CC(C)C)C(=O)N[C@H](C(=O)N[C@@H](CCCCN)C(=O)NCC(=O)N[C@@H](CCCN=C(N)N)C(=O)O)C(C)C | Non-toxic
Stable | CC[C@H](C)[C@H](NC(=O)[C@H](Cc1ccccc1)NC(=O)[C@H](CCC(=O)O)NC(=O)[C@H](CCCCN)NC(=O)[C@H](C)NC(=O)[C@H](C)NC(=O)[C@H](CCC(N)=O)NC(=O)CNC(=O)[C@H](CCC(=O)O)NC(=O)[C@H](CC(C)C)NC(=O)[C@H](Cc1ccc(O)cc1)NC(=O)[C@H](CO)NC(=O)[C@H](CO)NC(=O)[C@@H](NC(=O)[C@H](CC(=O)O)NC(=O)[C@H](CO)NC(=O)[C@@H](NC(=O)[C@H](Cc1ccccc1)NC(=O)[C@@H](NC(=O)CNC(=O)[C@H](CC(C(F)(F)F)C(F)(F)F)NC(=O)[C@H](CC(C(F)(F)F)C(F)(F)F)NC(=O)[C@@H](N)Cc1cnc[nH]1)[C@@H](C)O)[C@@H](C)O)C(C)C)C(=O)N[C@@H](C)C(=O)N[C@@H](Cc1c[nH]c2ccccc12)C(=O)N[C@@H](CC(C)C)C(=O)N[C@H](C(=O)N[C@@H](CCCCN)C(=O)NCC(=O)N[C@@H](CCCNC(=N)N)C(N)=O)C(C)C | Non-toxic
Stable | CC[C@H](C)[C@H](NC(=O)[C@H](Cc1ccccc1)NC(=O)[C@H](CCC(=O)O)NC(=O)[C@H](CCCCN)NC(=O)[C@H](C)NC(=O)[C@H](C)NC(=O)[C@H](CCC(N)=O)NC(=O)CNC(=O)[C@H](CCC(=O)O)NC(=O)[C@H](CC(C)C)NC(=O)[C@H](Cc1ccc(O)cc1)NC(=O)[C@H](CO)NC(=O)[C@H](CO)NC(=O)[C@@H](NC(=O)[C@H](CC(=O)O)NC(=O)[C@H](CO)NC(=O)[C@@H](NC(=O)[C@H](Cc1ccccc1)NC(=O)[C@@H](NC(=O)CNC(=O)[C@H](CCC(=O)O)NC(=O)[C@H](CC(C(F)(F)F)C(F)(F)F)NC(=O)[C@@H](N)Cc1cnc[nH]1)[C@@H](C)O)[C@@H](C)O)C(C)C)C(=O)N[C@@H](C)C(=O)N[C@@H](Cc1c[nH]c2ccccc12)C(=O)N[C@@H](CC(C)C)C(=O)N[C@H](C(=O)N[C@@H](CCCCN)C(=O)NCC(=O)N[C@@H](CCCNC(=N)N)C(N)=O)C(C)C | Non-toxic
– | CC[C@H](C)[C@H](NC(=O)[C@H](Cc1ccccc1)NC(=O)[C@H](CCC(=O)O)NC(=O)[C@H](CCCCN)NC(=O)[C@H](C)NC(=O)[C@H](C)NC(=O)[C@H](CCC(N)=O)NC(=O)CNC(=O)[C@H](CCC(=O)O)NC(=O)[C@H](CC(C)C)NC(=O)[C@H](Cc1ccc(O)cc1)NC(=O)[C@H](CO)NC(=O)[C@H](CO)NC(=O)[C@@H](NC(=O)[C@H](CC(=O)O)NC(=O)[C@H](CO)NC(=O)[C@@H](NC(=O)[C@H](Cc1ccccc1)NC(=O)[C@@H](NC(=O)[C@H](CC(C(F)(F)F)C(F)(F)F)NC(=O)[C@H](CCC(=O)O)NC(=O)[C@H](C)NC(=O)[C@@H](N)Cc1cnc[nH]1)[C@@H](C)O)[C@@H](C)O)C(C)C)C(=O)N[C@@H](C)C(=O)N[C@@H](Cc1c[nH]c2ccccc12)C(=O)N[C@@H](CC(C)C)C(=O)N[C@H](C(=O)N[C@@H](CCCCN)C(=O)NCC(=O)N[C@@H](CCCN=C(N)N)C(N)=O)C(C)C | Non-toxic
– | CC[C@H](C)[C@H](NC(=O)[C@H](Cc1ccccc1)NC(=O)[C@H](CCC(=O)O)NC(=O)[C@H](CCCCN)NC(=O)[C@H](C)NC(=O)[C@H](C)NC(=O)[C@H](CCC(N)=O)NC(=O)CNC(=O)[C@H](CCC(=O)O)NC(=O)[C@H](CC(C)C)NC(=O)[C@H](Cc1ccc(O)cc1)NC(=O)[C@H](CO)NC(=O)[C@H](CO)NC(=O)[C@@H](NC(=O)[C@H](CC(=O)O)NC(=O)[C@H](CO)NC(=O)[C@@H](NC(=O)[C@H](Cc1ccccc1)NC(=O)[C@@H](NC(=O)CNC(=O)[C@H](CCC(=O)O)NC(=O)[C@H](C)NC(=O)[C@@H](N)Cc1cnc[nH]1)[C@@H](C)O)[C@@H](C)O)C(C)C)C(=O)N[C@@H](C)C(=O)N[C@@H](Cc1c[nH]c2ccccc12)C(=O)N[C@@H](CC(C(F)(F)F)C(F)(F)F)C(=O)N[C@H](C(=O)N[C@@H](CCCCN)C(=O)NCC(=O)N[C@@H](CCCNC(=N)N)C(N)=O)C(C)C | Non-toxic
– | CC(C)C[C@H](NC(=O)[C@H](Cc1ccc(O)cc1)NC(=O)[C@H](CO)NC(=O)[C@H](CO)NC(=O)[C@@H](NC(=O)[C@H](CC(=O)O)NC(=O)[C@H](CO)NC(=O)[C@@H](NC(=O)[C@H](Cc1ccccc1)NC(=O)[C@@H](NC(=O)CNC(=O)[C@H](CCC(=O)O)NC(=O)[C@H](C)NC(=O)[C@@H](N)Cc1cnc[nH]1)[C@@H](C)O)[C@@H](C)O)C(C)C)C(=O)N[C@@H](CCC(=O)O)C(=O)NCC(=O)N[C@@H](CCC(N)=O)C(=O)N[C@@H](C)C(=O)N[C@@H](C)C(=O)N[C@@H](CCCCN)C(=O)N[C@@H](CCC(=O)O)C(=O)N[C@@H](Cc1ccccc1)C(=O)N[C@@H](CC(C(F)(F)F)C(F)(F)F)C(=O)N[C@@H](C)C(=O)N[C@@H](Cc1c[nH]c2ccccc12)C(=O)N[C@@H](CC(C)C)C(=O)N[C@H](C(=O)N[C@@H](CCCCN)C(=O)NCC(=O)N[C@@H](CCCNC(=N)N)C(N)=O)C(C)C | Non-toxic
